This passage reports IC50 and inhibition results from PubChem BioAssay AID588679 (Southern Research Specialized Biocontainment Screening …, 2011).

This test concerns the target M17 leucyl aminopeptidase (Plasmodium falciparum 3D7). The test can be described thus: PfM17LAP leucine aminopeptidase inhibitors, dose response, counter-screen for PfM18AAP inhibitor project, biochemical, QFRET (AID 588679). The conditions noted are these: recombinant PfM17LAP, H-Leu-NHMec fluorogenic cleavage. The method in brief: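 material = recombinant P. falciparum M17 aminopeptidase | times = enzyme reaction for 90 min at room temperature | detection = fluorescence, ex 370 nm, em 460 nm | repeats = each concentration tested in triplicate | dosing = Ten-concentration series with 100 µM top dose | read-out = percent inhibition normalized to controls, IC50 from logistic fit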

Calls of active or inactive are those of the source.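 How the source made its calls: active means inhibition of 30% or more at any tested concentration; inactive means the rest.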

In the case of `Cc1nc(NCCc2ccc(O)c(O)c2)c2c3c(sc2n1)CCC3`, the IC50 is 25.3 µM.

Consider `Cc1c(-c2ccccc2)[nH]c(-c2ccc(O)c(O)c2)[n+]1O`, for which the IC50 was 69.2 µM.

With `Cc1ccc(-c2nc(-c3ccc(O)c(O)c3)cs2)cc1`, the IC50 was 21.1 µM.

Take `CCC(C)C(=O)Nc1ccccc1N` (configuration not stated): the inhibition result (at 100 µM (top of the series)) is “inactive”.

Turning to `O=C1c2ccc3c4c(ccc(c24)C(=O)N1O)CC3`, the inhibition result (at 100 µM (top of the series)) was “inactive”.

As for `Oc1ccc(CCNc2cncc3ccccc23)cc1O`, the IC50 was 26.6 µM.

In the case of `COc1ccc(CCCNc2c3ccccc3nc3ccccc23)cc1OC`, where the note is “at 100 µM (top of the series)”, the inhibition result was “inactive”.

`COc1ccc(-c2csc(-c3ccccc3)n2)cc1OC`: the inhibition entry (at 100 µM (top of the series)) was “inactive”.

Consider `COc1ccc(CCNc2cncc3ccccc23)cc1OC`, for which, where the note is “at 100 µM (top of the series)”, the inhibition result is “inactive”.

As to `COc1ccc(CCN2CCN(C)CC2)cc1OC`, where the note is “at 100 µM (top of the series)”, the inhibition result is “inactive”.

In the case of `Oc1ccc(CCNC(c2ccccc2)c2ccccc2)cc1O`, the half-inhibitory concentration (IC50) is 46.8 µM.

Consider `Oc1ccc(CCNc2c3ccccc3nc3ccccc23)cc1`, for which the inhibition entry (at 100 µM (top of the series)) was “inactive”.

In the case of `COc1cccc(-c2nc(-c3ccc(OC)c(OC)c3)cs2)c1`, the inhibition result (at 100 µM (top of the series)) was “inactive”.

For the compound `COc1ccc(CCNC2CCN(Cc3ccccc3)CC2)cc1OC`, under “at 100 µM (top of the series)”, the inhibition entry is “inactive”.

Take `COc1ccc(CC(=O)O)cc1OC`: the inhibition entry (at 100 µM (top of the series)) is “inactive”.

In the case of `NCCNc1c2ccccc2nc2ccccc12`, the inhibition entry (at 100 µM (top of the series)) is “inactive”.

Regarding `COc1ccc(CCNc2c3c(nc4ccccc24)CCCC3)cc1OC`, the inhibition result (at 100 µM (top of the series)) was “inactive”.

For the compound `O=S1(=O)c2ccccc2-c2cc(-c3nc(-c4ccc(O)c(O)c4)[nH]c3-c3ccccc3)ccc21`, the IC50 was 20 µM.

Regarding `COc1ccc(CCNc2cccc3ccccc23)cc1OC`, where the note is “at 100 µM (top of the series)”, the inhibition entry was “inactive”.

Turning to `Oc1ccc(-c2csc(Cc3cc4ccccc4[nH]3)n2)cc1O`, the concentration for half-maximal inhibition (IC50) is 22 µM.

As to `Nc1cc(C(=O)c2ccccc2)ccc1O`, the IC50 was 31.4 µM.

`COc1ccc(CCN(C)CCc2ccccc2)cc1OC`: the inhibition entry (at 100 µM (top of the series)) was “inactive”.

As to `COc1ccc(CCNc2c3ccccc3nc3ccccc23)cc1OC`, where the note is “at 100 µM (top of the series)”, the inhibition result was “inactive”.

Consider `O=C(c1ccco1)N1CCN(Cc2cc(=O)c(O)c[nH]2)CC1`, for which the inhibition result (at 100 µM (top of the series)) is “inactive”.

`O=C(O)CCCNc1c2ccccc2nc2ccccc12`: the inhibition result (at 50 µM (top of the series)) is “inactive”.

Take `Oc1ccc(CCNc2c3c(nc4ccccc24)CCCC3)cc1O`: the IC50 was 61.8 µM.

For `Oc1ccc(CCN2CCc3ccccc3C2)cc1O`, the IC50 is 58.6 µM.

Regarding `CCC(C)C(=O)Nc1ccccc1O` (configuration not stated), for the setting “at 100 µM (top of the series)”, the inhibition entry was “inactive”.

With `Oc1ccc(CCCNc2c3ccccc3nc3ccccc23)cc1O`, the inhibition entry (at 100 µM (top of the series)) was “inactive”.

On to `O=C(O)CCCCNc1c2ccccc2nc2ccccc12`, for which, for the setting “at 50 µM (top of the series)”, the inhibition result is “inactive”.

For the compound `COc1ccc(CNc2c3ccccc3nc3ccccc23)cc1OC`, for the setting “at 100 µM (top of the series)”, the inhibition result is “inactive”.

For `COc1ccc(CCNc2ccnc3ccccc23)cc1OC`, where the note is “at 100 µM (top of the series)”, the inhibition result was “inactive”.

Consider `NCc1cc2c3c(c(=O)oc2c(O)c1O)CCC3`, for which the inhibition entry (at 100 µM (top of the series)) was “inactive”.

`Oc1ccc(CCNc2ccc3ccccc3c2)cc1O`: the IC50 was 39.7 µM.

On to `COc1ccc(CCNc2ccc3ccccc3c2)cc1OC`, for which the inhibition entry (at 100 µM (top of the series)) is “inactive”.

Consider `O=c1cc(CN2CCN(Cc3ccccc3)CC2)c2ccc(O)c(O)c2o1`, for which the IC50 is 94 µM.

On to `COc1ccc(CCNC2CCN(C)CC2)cc1OC`, for which the inhibition entry (at 100 µM (top of the series)) is “inactive”.

With `COc1ccc2c(c1)C(=O)C(N)CC2` (configuration not stated), where the note is “at 100 µM (top of the series)”, the inhibition entry was “inactive”.

As to `COc1cccc(CCNc2c3ccccc3nc3ccccc23)c1`, the inhibition entry (at 100 µM (top of the series)) was “inactive”.

In the case of `COc1ccc(CCNc2ccncc2)cc1OC`, where the note is “at 100 µM (top of the series)”, the inhibition entry was “inactive”.

Consider `O=c1ccc2cc(O)c(O)cc2o1`, for which the IC50 was 35.3 µM.

As to `COc1ccc(CCN2CCc3ccccc3C2)cc1OC`, the inhibition entry (at 100 µM (top of the series)) was “inactive”.

As for `Cc1c(OCc2ccccc2)c(=O)ccn1CCNc1c2ccccc2nc2ccccc12`, the inhibition entry (at 100 µM (top of the series)) is “inactive”.

As to `Cc1c(O)c(=O)ccn1CCNc1c2ccccc2nc2ccccc12`, for the setting “at 100 µM (top of the series)”, the inhibition entry was “inactive”.

`COc1ccc(CCN(C)c2ccnc3ccccc23)cc1OC`: the inhibition entry (at 100 µM (top of the series)) was “inactive”.

Regarding `CC(C)(C)C(=O)OCc1nc(-c2ccc(O)c(O)c2)cs1`, the IC50 is 29.4 µM.

Turning to `O=C(c1ccco1)N1CCN(Cc2cc(=O)c(O)co2)CC1`, the inhibition result (at 100 µM (top of the series)) is “inactive”.

Take `COc1ccc(CCC(=O)O)cc1OC`: the inhibition result (at 100 µM (top of the series)) is “inactive”.

For the compound `CCOc1cccc(-c2nc(-c3ccc(O)c(O)c3)cs2)c1`, the IC50 is 23.5 µM.

As to `COc1ccc(CCN(C)c2ccncc2)cc1OC`, where the note is “at 100 µM (top of the series)”, the inhibition entry is “inactive”.

`O=c1cc(CO)oc(CN2CCCCC2)c1O`: for the setting “at 100 µM (top of the series)”, the inhibition result is “inactive”.

Take `COc1ccc(-c2nc(-c3ccccc3)c(-c3ccccc3)[nH]2)cc1OC`: the inhibition result (at 100 µM (top of the series)) is “inactive”.

Consider `Oc1ccc(CCNc2cccc3ccccc23)cc1O`, for which the IC50 is 26.9 µM.

As for `CCC(C)c1ccc(N)c(O)c1` (configuration not stated), the IC50 is 37.6 µM.

Consider `CN(CCc1ccc(O)c(O)c1)c1ccnc2ccccc12`, for which the IC50 is 18 µM.

For the compound `COc1ccc(-c2csc(-c3ccccc3OC)n2)cc1OC`, where the note is “at 100 µM (top of the series)”, the inhibition entry is “inactive”.

On to `O=C1OCCN1CCc1nc(-c2ccc(O)c(O)c2)cs1`, for which the half-maximal inhibitory concentration (IC50) is 37 µM.
